Measured values as given in ChEMBL document CHEMBL1139409, “Pestalachlorides A-C, antifungal metabolites from the plant endophytic fungus Pestalotiopsis adusta” (Bioorg Med Chem, 2008).
Values after ≈ are worked out from the molar mass of the structure shown.

System: Fusarium culmorum
Experiment: Antifungal activity against Fusarium culmorum by Almar blue assay
Type: functional, organism-based
Summary of the method: (§1)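 Plant pathogen strains from CGMCC, maintained on potato dextrose agar; inocula from broth cultures grown 25 °C for 48 h, final suspension 1 × 10^4 hyphae/mL. Samples from 10 mg/mL DMSO stock, serially diluted, in triplicate, with alamar blue indicator; incubated 28 °C for 48 h, fluorescence read at Ex/Em 544/590 nm. Inhibition rate plotted against concentration to give IC50 and MIC; NCCLS-based method.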

Point of comparison: `CC(C)=CCc1c(O)cc(O)c2c1C(=O)c1c(O)c(Cl)c(C)c(Cl)c1OC2` [PESTALACHLORIDE B], IC50 4.7 µM. Against it:
- COc1c(Cl)c(C)c(Cl)c(O)c1C1NC(=O)c2c(O)cc(O)c(CC=C(C)C)c21 (racemic) [PESTALACHLORIDE A] — 5.3-fold lower, 0.89 µM
- COc1c(Cl)c(C)c(Cl)c2c1[C@H]1c3c(C=O)c(O)cc(O)c3C[C@@H]1C(C)(C)O2 (racemic) [PESTALACHLORIDE C] — higher, > 118 µM

Point of comparison: `CC(C)=CCc1c(O)cc(O)c2c1C(=O)c1c(O)c(Cl)c(C)c(Cl)c1OC2` [PESTALACHLORIDE B], MIC 49 µM (≈ 20.1 µg/mL). Against it:
- COc1c(Cl)c(C)c(Cl)c(O)c1C1NC(=O)c2c(O)cc(O)c(CC=C(C)C)c21 (racemic) [PESTALACHLORIDE A] — 6.8-fold lower, 7.2 µM (≈ 3.16 µg/mL)
- COc1c(Cl)c(C)c(Cl)c2c1[C@H]1c3c(C=O)c(O)cc(O)c3C[C@@H]1C(C)(C)O2 (racemic) [PESTALACHLORIDE C] — higher, > 237 µM

System: Fusarium graminearum
Experiment: Antifungal activity against Gibberella zeae by Almar blue assay
Type: functional, organism-based
Summary of the method: as §1

Point of comparison: `COc1c(Cl)c(C)c(Cl)c(O)c1C1NC(=O)c2c(O)cc(O)c(CC=C(C)C)c21` (racemic) [PESTALACHLORIDE A], IC50 54.4 µM. Against it:
- COc1c(Cl)c(C)c(Cl)c2c1[C@H]1c3c(C=O)c(O)cc(O)c3C[C@@H]1C(C)(C)O2 (racemic) [PESTALACHLORIDE C] — higher, > 118 µM
- CC(C)=CCc1c(O)cc(O)c2c1C(=O)c1c(O)c(Cl)c(C)c(Cl)c1OC2 [PESTALACHLORIDE B] — 49-fold lower, 1.1 µM

Point of comparison: `COc1c(Cl)c(C)c(Cl)c(O)c1C1NC(=O)c2c(O)cc(O)c(CC=C(C)C)c21` (racemic) [PESTALACHLORIDE A], MIC 114 µM (≈ 50.1 µg/mL). Against it:
- COc1c(Cl)c(C)c(Cl)c2c1[C@H]1c3c(C=O)c(O)cc(O)c3C[C@@H]1C(C)(C)O2 (racemic) [PESTALACHLORIDE C] — higher, > 237 µM
- CC(C)=CCc1c(O)cc(O)c2c1C(=O)c1c(O)c(Cl)c(C)c(Cl)c1OC2 [PESTALACHLORIDE B] — 9.3-fold lower, 12.2 µM (≈ 4.99 µg/mL)

System: Verticillium albo-atrum
Experiment: Antifungal activity against Verticillium albo-atrum by Almar blue assay
Type: functional, organism-based
Summary of the method: as §1

Point of comparison: `COc1c(Cl)c(C)c(Cl)c(O)c1C1NC(=O)c2c(O)cc(O)c(CC=C(C)C)c21` (racemic) [PESTALACHLORIDE A], IC50 58.3 µM. Against it:
- COc1c(Cl)c(C)c(Cl)c2c1[C@H]1c3c(C=O)c(O)cc(O)c3C[C@@H]1C(C)(C)O2 (racemic) [PESTALACHLORIDE C] — higher, > 118 µM
- CC(C)=CCc1c(O)cc(O)c2c1C(=O)c1c(O)c(Cl)c(C)c(Cl)c1OC2 [PESTALACHLORIDE B] — 7.4-fold lower, 7.9 µM

Point of comparison: `COc1c(Cl)c(C)c(Cl)c(O)c1C1NC(=O)c2c(O)cc(O)c(CC=C(C)C)c21` (racemic) [PESTALACHLORIDE A], MIC 114 µM (≈ 50.1 µg/mL). Against it:
- COc1c(Cl)c(C)c(Cl)c2c1[C@H]1c3c(C=O)c(O)cc(O)c3C[C@@H]1C(C)(C)O2 (racemic) [PESTALACHLORIDE C] — higher, > 237 µM
- CC(C)=CCc1c(O)cc(O)c2c1C(=O)c1c(O)c(Cl)c(C)c(Cl)c1OC2 [PESTALACHLORIDE B] — 9.3-fold lower, 12.2 µM (≈ 4.99 µg/mL)
